# PP5 inh = blocks human protein phosphatase 5 activity | P53041 | purified PP5c, OMFP substrate fluorescence | inhibition, % at 6.7 µM | 320,000 compounds, 0.18% hits | AID 1987;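 active means inhibition above the campaign's mean inhibition across all tested compounds plus 3 SD, cut at about 9.5% in these data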;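 further: 0% = DMSO only and 100% = 100 µM cantharidin control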
# Target sequence (P53041 whole entry, looked up): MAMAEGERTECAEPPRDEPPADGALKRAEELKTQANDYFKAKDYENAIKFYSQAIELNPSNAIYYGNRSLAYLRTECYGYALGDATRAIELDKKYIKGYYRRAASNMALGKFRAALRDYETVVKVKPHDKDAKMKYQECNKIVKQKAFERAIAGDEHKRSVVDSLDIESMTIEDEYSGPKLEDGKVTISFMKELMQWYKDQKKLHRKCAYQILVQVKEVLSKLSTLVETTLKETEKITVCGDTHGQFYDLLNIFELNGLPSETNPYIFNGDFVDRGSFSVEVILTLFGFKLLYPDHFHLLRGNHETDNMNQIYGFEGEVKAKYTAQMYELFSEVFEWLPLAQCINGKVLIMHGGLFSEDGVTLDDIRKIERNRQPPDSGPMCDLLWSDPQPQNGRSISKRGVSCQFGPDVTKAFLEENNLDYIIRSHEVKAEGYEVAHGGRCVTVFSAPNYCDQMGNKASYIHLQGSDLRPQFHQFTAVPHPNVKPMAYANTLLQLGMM
# STEP block = inhibitors of human striatal-enriched phosphatase STEP; AID 588621; recombinant STEP, OMFP fluorogenic substrate, fluorescence; P54829; 360,000 compounds, 0.25% hits; inhibition, % at 20 µM;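 active means inhibition at 20 µM, scaled per plate between control wells, above about 37%, limit read from the data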;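 further: 0% = DMSO with enzyme and substrate and 100% = substrate only without enzyme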
#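 Also added – OMFP at 25 µM · Test system – STEP tyrosine phosphatase · Technique – FITC-channel fluorescence of OMFP product · Schedule – 20 min at room temperature, dark · Evaluation – control-normalized % inhibition with plate pattern correction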
# PP1 inh = blocks human PP1-alpha phosphatase, a PP5 counter-screen. 320,000 compounds, 0.9% hits. P62136. AID 2235. inhibition, % at 6.7 µM. purified PP1alpha, OMFP fluorescence;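 active means inhibition above the mean inhibition of all tested compounds plus 3 SD, computed separately for each screening campaign, cut at about 15% in these data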
# LMPTP block = LMPTP (human) inhibition. P24666. AID 651560. 360,000 compounds, 0.22% hits. recombinant LMPTP-A, OMFP fluorogenic substrate, fluorescence intensity. inhibition, % at 20 µM;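 active means compounds that cut the enzyme signal by at least half of the control window in the single-dose screen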;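 further: plate controls were DMSO wells with enzyme plus substrate for no effect and substrate without enzyme for full effect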
# Target sequence (P24666 whole entry, looked up): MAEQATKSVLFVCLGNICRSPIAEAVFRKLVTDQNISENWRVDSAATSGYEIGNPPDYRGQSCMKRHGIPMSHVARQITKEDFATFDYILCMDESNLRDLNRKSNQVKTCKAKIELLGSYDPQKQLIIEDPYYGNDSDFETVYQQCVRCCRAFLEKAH
#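 Test system – LMPTP-A enzyme · Amount – LMPTP-A at 0.625 nM final in the reaction · Buffer or medium – Bis-Tris pH 6.0, DTT, detergent · Reagent – OMFP 400 µM · Doses – single 20 µM dose · Schedule – reaction 50 min, room temperature, dark · Detection – fluorescence intensity of OMFP turnover product · Evaluation – percent inhibition versus substrate-only and uninhibited controls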
# Scp-1 inhibitor = Scp-1 (human) phosphatase inhibition; inhibition, % at 20 µM; Recombinant Scp1, phosphopeptide, malachite green phosphate absorbance; 340,000 compounds, 0.88% hits; Q9GZU7; AID 493091;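 active means inhibition above about 50% at 20 µM, limit read from the data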;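 further: plate controls were DMSO wells with enzyme for no effect and wells lacking enzyme for full effect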
#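 Assay system: SCP-1 catalytic fragment, aa 76-261 | Buffer or medium: Tris acetate buffer pH 5.5 with MgCl2 and Tween-20 | Compound: One concentration, 20 µM, with 1.0% DMSO | Also added: Phospho 17-mer peptide substrate | Signal: Absorbance at 630 nm | Incubation: 45 min enzyme reaction at room temperature | Measure: % inhibition of SCP-1 phosphate liberation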
# PP5 conf = confirmation of human PP5 phosphatase inhibitors; shares compounds with PP5 inh; Purified PP5, fluorogenic phosphatase substrate, fluorescence; inhibition, % at 6.7 µM; 460 compounds, 22% hits; AID 2331; in the data active means inhibition above about 9.5%
# PP1 counter 3x = inhibits human PP1 phosphatase in PP5 counter-screen. shares compounds with PP5 inh. PP1 enzyme, fluorescent phosphatase substrate. inhibition, % at 6.7 µM. 460 compounds, 4% hits; in the data active means inhibition above about 16%
# PP1 confirm = confirmation of human PP1 phosphatase inhibitors | 1,900 compounds, 52% hits | inhibition, % at 6.7 µM | purified PP1alpha, OMFP substrate fluorescence | shares compounds with PP1 inh | AID 2358;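 active means mean PP1 inhibition above a set limit taken from the earlier primary screen, cut at about 15% in these data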
# PP5 counter = inhibits human PP5 phosphatase in PP1 counter-screen; inhibition, % at 6.7 µM; purified PP5c, OMFP fluorescence; 1,900 compounds, 4% hits; shares compounds with PP1 inh;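 active means mean PP5 inhibition over triplicate wells above about 9.5% taken from the earlier PP1 screen, limit read from the data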
# Scp-1 conf = Scp-1 (human) inhibition, single-dose confirmed | shares compounds with Scp-1 inhibitor | recombinant SCP-1 catalytic domain, phosphate release, malachite green absorbance | inhibition, % at 20 µM | 2,500 compounds, 61% hits | AID 540281;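 further: plate controls were DMSO with enzyme for no effect and buffer wells lacking enzyme for full effect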
# Scp-1 MG ctr = colorimetric interference in Scp-1 counter-screen. Colorimetric interference counterscreen, malachite green absorbance 630 nm. shares compounds with Scp-1 inhibitor. 2,500 tested, under 10 active. apparent inhibition (interference), % at 20 µM;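 further: compounds added after enzyme reaction finished so only phosphate colour detection is probed; plate controls were DMSO wells with completed Scp-1 reaction for no effect and substrate wells lacking enzyme for full effect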
# Active calls of the source: *; . = no result shown; ! = not confirmed by another sample. In the library only some 1.9% were active in any assay of this set; here they are far more common.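 How the source made its calls, unless noted: active means inhibition of at least 30% at 20 µM; inactive means the rest.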
SMILES,PP5 inh,STEP block,PP1 inh,LMPTP block,Scp-1 inhibitor,PP1 confirm,PP5 counter,others
O=C(O)c1ccc2c(c1)C1C(Cl)C(Sc3ccccc3[N+](=O)[O-])CC1C(c1cccc([N+](=O)[O-])c1)N2 (stereo not drawn),.,6.3,.,6.3,-7.2,.,.,
CCOC(=O)c1cccc(NC(=O)c2c(O)[nH]c(=O)[nH]c2=O)c1,2.0,2.5,18.7*,-2.1,-4.4,11.5,-2.4,
CN(Cc1ccccc1)C1CCCN(C(=O)COc2ccccc2Cl)C1 (stereo not drawn),-1.9,1.9,-0.8,0.3,-6.0,.,.,
O=c1[nH]c(=S)[nH]c(O)c1N=Nc1cc(S(=O)(=O)Nc2ccc(Cl)cc2)ccc1Cl,2.3,3.6,20.9*,2.0,-5.7,24.7*,1.7,
O=c1[nH]c(=O)n(CCC2=CCCCC2)c(O)c1/C=N/Nc1ccccc1,1.6,-2.6,10.0,-0.4,21.2,.,.,
Cc1ccccc1N1C(=O)/C(=C/c2ccco2)C(=O)NC1=S,3.9,.,69.1*,.,.,35.2*,1.9,
CCOC(=O)c1ccc(NC(=O)C2C3C=CC(O3)C2C(=O)O)cc1 (stereo not drawn),27.9*,.,8.2,.,.,.,.,PP5 conf=-2.8;PP1 counter 3x=2.5
Clc1ccc(C(Cn2ccnc2)OCc2csc3c(Cl)cccc23)c(Cl)c1 (stereo not drawn),2.4,0.9,31.8*,8.2,-0.7,29.3*,-1.1,
O=C(O)C1C2CCC(O2)C1C(=O)Nc1ccc(F)c(F)c1 (stereo not drawn),73.5*,2.8,67.8*,-2.8,-8.7,12.8,22.4*,
O=c1[nH]c(=O)n(CCC2=CCCCC2)c(O)c1/C=N/Nc1cccc2ccccc12,-0.3,-0.7,20.9*,2.6,14.2,18.4*,1.7,
COC1C(OC(=O)c2ccc(C)[nH]2)C(O)C(Oc2ccc3c(O)c(NC(=O)c4ccc(O)c(CC=C(C)C)c4)c(=O)oc3c2Cl)OC1(C)C (stereo not drawn),6.3,0.5,24.5*,2.3,-9.4,16.8*,3.8,
CCN(CC)C(=O)c1ccc2c(c1)C1C(Cl)C(Sc3ccccc3[N+](=O)[O-])CC1C(C(=O)O)N2 (stereo not drawn),1.1,6.4,19.4*,49.8,23.9,1.8,2.3,
O=C(c1cc(C(=O)NCc2ccccc2)c(=O)n(Cc2ccccc2)c1)c1cc(Cl)ccc1O,3.5,-1.0,18.3*,2.5,-8.7,16.3*,0.8,
C[C@]12CCC3C(CC[C@H]4C[C@H](O)CC[C@]34C)C1C[C@@H](O)[C@@H]2O (stereo partly drawn),.,0.4,.,-0.5,-5.0,.,.,
CC(=O)c1ccccc1NC(=O)C1C2CCC(O2)C1C(=O)O (stereo not drawn),71.1*,.,72.4*,.,.,33.3*,39.0*,
C=CCn1c(O)c(C=NC2CCN(Cc3ccccc3)CC2)c(=O)[nH]c1=O,-0.5,0.1,-4.4,0.3,0.6,.,.,
Nc1c(Br)cc([N+](=O)[O-])cc1[N+](=O)[O-],1.6,-1.1,-0.6,-0.8,-6.3,.,.,
CC(C)n1c(=O)c(C=Nc2ccc(S(N)(=O)=O)cc2)c(O)n(Cc2ccco2)c1=O,0.5,-3.2,-0.4,-0.5,-7.1,.,.,
COc1cc2c(cc1OC)-c1c(OC)c(OC)cc3c1[C@H](C2)[N+](C)(C)CC3,-7.8,1.5,-4.5,0.1,54.8*,.,.,Scp-1 conf=12.0;Scp-1 MG ctr=-11.4
Cc1ccc2c(c1)CCCN2N=O,2.5,-2.6,2.3,-1.6,-1.7,.,.,
c1ccc2c(c1)CC1CNCc3cccc(c31)S2 (stereo not drawn),2.6,-3.3,-0.4,-1.3,1.4,.,.,
C=CCn1c(O)c(/C(C)=N/NC(=S)Nc2ccccc2)c(=O)[nH]c1=O,3.0,3.5,2.7,-0.7,10.5,.,.,
Clc1ccc(CCC(Cn2ccnc2)Sc2c(Cl)cccc2Cl)cc1 (stereo not drawn),4.6,-0.1,33.8*,9.1,8.9,27.8*,-3.5,
CCOc1ccc(CC2(CCc3ccncc3)C(=O)NC(=O)NC2=O)cc1,-0.8,1.3,-0.4,-0.5,10.8,.,.,
CN(C)[C@@H]1C(=O)C(C(N)=O)=C(O)[C@@]2(O)C(=O)C3=C(O)c4c(O)cccc4[C@@](C)(O)C3[C@H](O)C12 (stereo partly drawn),0.8,18.5,19.6*,64.0*,35.1,13.8,11.9*!,
SMILES,PP5 inh,STEP block,PP1 inh,LMPTP block,Scp-1 inhibitor,PP1 confirm,PP5 counter,others
CCN(CC)CCNCc1nc2ccccc2c(=O)n1-c1ccc(F)cc1,2.2,1.9,-2.1,-8.2,-4.4,.,.,
CCOC(=O)c1ccc(-[n+]2c(-c3ccccc3)cc(-c3ccccc3)cc2-c2ccccc2)cc1,1.1,.,7.0,.,17.0,.,.,
O=C1NC(=O)N(Cc2ccc(F)cc2)C(=O)/C1=C\C=C\c1ccco1,0.0,2.1,20.6*,1.2,13.8,23.4*,-0.7,
O=C(NCc1ccccc1)c1cccn(Cc2ccccc2)c1=O,0.7,3.1,0.0,0.2,11.7,.,.,
CCC(N)Cc1c[nH]c2ccccc12 (stereo not drawn),.,-1.6,.,0.1,-12.5,.,.,
O=C1Nc2ccccc2/C1=C/c1nc2ccccc2c(=O)n1-c1ccc(O)cc1,-0.6,1.0,1.3,1.7,7.7,.,.,
CCCOC(=O)C1C2CCC(O2)C1C(=O)O (stereo not drawn),.,1.5,.,0.1,-3.8,.,.,
CC1CC(NC(=O)C2C3CCC(O3)C2C(=O)O)CC(C)(C)C1 (stereo not drawn),79.4*,-4.7,79.7*,-0.6,1.5,30.3*,47.8*,
CN(C)C1(c2nnnn2-c2ccc(Cl)cc2)CCCCC1,0.5,-0.5,0.2,-0.5,-9.1,.,.,
CC(C)C(=O)Nc1ccc(N2CCN(C)CC2)c(F)c1,1.5,0.4,-1.1,-0.3,0.8,.,.,

# Screening data from PubChem BioAssay.
